According to ChEMBL document CHEMBL1152403, “Synthesis and evaluation of new endomorphin analogues modified at the Pro(2) residue” (Bioorg Med Chem Lett, 2009):
Where a SMILES comes first, the peptide text is derived from it. [ ]: non-standard residue; d: D form. Dha = C=C(N)C(=O)O

Tests used:
Rattus norvegicus = organism: Rattus norvegicus; test: Selectivity ratio of Ki for delta opioid receptor in rat brain membrane to Ki for mu opioid receptor in rat brain membrane; type: cell membranes
[1] = target: Delta-type opioid receptor (Mus musculus) (UniProt P32300); test: Agonist activity at delta opioid receptor in mouse vas deference assessed as inhibition of electrically-stimulated contraction at 1 uM; type: functional
[2] = target: Delta-type opioid receptor (Rattus norvegicus, UniProt P33533); test: Displacement of [3H][…] from delta opioid receptor in rat brain membrane by liquid scintillation counting; type: cell membranes
Mu-type opioid receptor [3] = target: Mu-type opioid receptor (Rattus norvegicus, UniProt P33535); test: Displacement of [3H]DAMGO from mu opioid receptor in rat brain membrane by liquid scintillation counting; type: cell membranes
[4] = target: Delta-type opioid receptor (Mus musculus, UniProt P32300); test: Agonist activity at delta opioid receptor in mouse vas deference assessed as inhibition of electrically-stimulated contraction; type: functional
In short: (§1)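 Isolated-tissue bioassay of inhibition of electrically evoked contraction (MVD for δ, GPI/LMMP for μ). IC50 is the mean of at least four experiments. IC50, relative potency and standard errors were obtained by fitting the data to the Hill equation by computerized non-linear least squares.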

Mu-type opioid receptor [5] = target: Mu-type opioid receptor (Cavia porcellus, UniProt P97266); test: Agonist activity at mu opioid receptor in guinea pig ileum assessed as inhibition of electrically-stimulated contraction; type: functional, tissue-based; in short: as §1
Sequence of Mu-type opioid receptor (Cavia porcellus, UniProt P97266) (P97266 whole entry): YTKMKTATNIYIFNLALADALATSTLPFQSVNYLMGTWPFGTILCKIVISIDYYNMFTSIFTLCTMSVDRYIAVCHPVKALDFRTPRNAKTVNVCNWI

Sequence of Mu-type opioid receptor (Rattus norvegicus, UniProt P33535) (P33535 whole entry): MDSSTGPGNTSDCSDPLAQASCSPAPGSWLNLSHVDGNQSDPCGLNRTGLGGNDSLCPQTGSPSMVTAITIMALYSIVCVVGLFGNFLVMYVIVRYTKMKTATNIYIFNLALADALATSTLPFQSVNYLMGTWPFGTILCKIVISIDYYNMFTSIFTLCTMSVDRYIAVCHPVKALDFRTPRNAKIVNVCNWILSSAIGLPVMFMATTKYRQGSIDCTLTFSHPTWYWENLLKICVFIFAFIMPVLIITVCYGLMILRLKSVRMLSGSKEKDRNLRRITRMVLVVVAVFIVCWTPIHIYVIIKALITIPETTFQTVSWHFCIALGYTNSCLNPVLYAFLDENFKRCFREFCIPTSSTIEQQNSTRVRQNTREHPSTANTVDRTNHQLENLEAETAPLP
Sequence of Delta-type opioid receptor (Rattus norvegicus, UniProt P33533) (P33533 whole entry): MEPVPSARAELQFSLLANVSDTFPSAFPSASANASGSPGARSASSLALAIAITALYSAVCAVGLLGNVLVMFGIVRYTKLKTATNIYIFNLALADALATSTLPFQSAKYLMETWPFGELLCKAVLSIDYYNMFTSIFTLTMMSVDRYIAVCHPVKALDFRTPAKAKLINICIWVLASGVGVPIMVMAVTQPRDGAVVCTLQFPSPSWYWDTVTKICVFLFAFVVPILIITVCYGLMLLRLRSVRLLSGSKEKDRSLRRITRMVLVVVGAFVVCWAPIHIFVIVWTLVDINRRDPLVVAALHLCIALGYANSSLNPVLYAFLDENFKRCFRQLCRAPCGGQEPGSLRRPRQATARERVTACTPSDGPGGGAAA
Sequence of Delta-type opioid receptor (Mus musculus, UniProt P32300) (P32300 whole entry): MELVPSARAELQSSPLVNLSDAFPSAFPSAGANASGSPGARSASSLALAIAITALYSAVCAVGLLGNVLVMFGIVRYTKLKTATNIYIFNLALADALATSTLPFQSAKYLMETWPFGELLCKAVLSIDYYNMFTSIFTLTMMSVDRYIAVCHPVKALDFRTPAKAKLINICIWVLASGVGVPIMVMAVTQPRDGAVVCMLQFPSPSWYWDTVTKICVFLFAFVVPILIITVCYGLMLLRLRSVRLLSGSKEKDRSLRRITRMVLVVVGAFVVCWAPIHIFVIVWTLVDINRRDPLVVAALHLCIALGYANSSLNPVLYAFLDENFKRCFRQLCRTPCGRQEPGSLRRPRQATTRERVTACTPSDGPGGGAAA
Sequence of Delta-type opioid receptor (Mus musculus) (P32300 whole entry): as above

| SMILES | Ratio Ki (Rattus norvegicus) | inhibition [1] [%] | Ki [2] [nM] | Ki (Mu-type opioid receptor [3]) [nM] | IC50 [4] [nM] | IC50 (Mu-type opioid receptor [5]) [nM] |
| --- | --- | --- | --- | --- | --- | --- |
| NC(=O)[C@H](Cc1ccccc1)NC(=O)[C@H](Cc1ccccc1)NC(=O)C1CN(C(=O)[C@@H](N)Cc2ccc(O)cc2)C1 | 32 | 13 | 6900 | 210 |  |  |
| NC(=O)[C@H](Cc1ccccc1)NC(=O)[C@H](Cc1ccccc1)NC(=O)[C@@H]1CCN1C(=O)[C@@H](N)Cc1ccc(O)cc1 | 920 |  | 5100 | 5.6 |  |  |
| NC(=O)[C@H](Cc1ccccc1)NC(=O)[C@H](Cc1c[nH]c2ccccc12)NC(=O)C1CN(C(=O)[C@@H](N)Cc2ccc(O)cc2)C1 | 1.2 |  | 40 | 34 |  |  |
| NC(=O)[C@H](Cc1ccccc1)NC(=O)[C@H](Cc1c[nH]c2ccccc12)NC(=O)[C@@H]1CCN1C(=O)[C@@H](N)Cc1ccc(O)cc1 | 1500 |  | 3500 | 2.3 |  |  |
| NC(=O)[C@H](Cc1ccccc1)NC(=O)[C@H](Cc1ccccc1)NC(=O)[C@@H]1C=CCN1C(=O)[C@@H](N)Cc1ccc(O)cc1 |  |  |  | 6.5 | 70000 | 14000 |
| C=C(NC(=O)[C@@H](N)Cc1ccc(O)cc1)C(=O)N[C@@H](Cc1ccccc1)C(=O)N[C@@H](Cc1ccccc1)C(N)=O (H-Y[Dha]FF-NH2) | 21 |  | 710 | 34 |  |  |
